Calls of active or inactive are those of the source. The rule behind the calls is not given here. Positions of bridges follow the written chain, without caps; N, C: chain ends. Non-standard residues stand in square brackets, D forms with d. Residues, ends and D or L forms follow the SMILES beside them. ξ: configuration not given here. S5 = C=CCCC[C@](C)(N)C(=O)O; Orn = NCCC[C@H](N)C(=O)O; ξK = NCCCCC(N)C(=O)O; ξA = CC(N)C(=O)O
Key:
[1] = molecular target: Proprotein convertase subtilisin/kexin type 9 (Homo sapiens, UniProt Q8NBP7); assay: Binding affinity to human PCSK9 by surface plasmon resonance
Procedure, shortened: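 Recombinant human His-tagged PCSK9 (Gln31–Gln692, HEK293-expressed) at 14 µg/mL amine-coupled onto Ni-NTA chip, ~1000–4000 RU. Buffer 25 mM Tris-HCl, 5 mM CaCl2, 100 mM NaCl, 0.01% P20, pH 7.5, 5% DMSO in running buffer. 25°C. Double-referenced sensorgrams; KD from steady-state equilibrium responses fit to a 4-parameter model, or kinetics fit 1:1.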

HepG2 = assay: Cytotoxicity against human HepG2 cells assessed as reduction in cell viability at 0.4 to 10 uM for 48 hrs by SRB assay; type: toxicity, cell-based; settings: hepg2, 48 h, dose 0.4-10 µM
Procedure, shortened: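 HepG2 cells seeded 2000/well 24 h before treatment. Compounds at 0.4, 1.1, 3.3 and 10 µM in DMEM, 48 h at 37°C. SRB staining 30 min at 37°C, dye dissolved in 10 mM Tris base, absorbance at 560 nm. Triplicate wells averaged and normalized to untreated cells.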

Chain of Proprotein convertase subtilisin/kexin type 9 (Q8NBP7 31-152 limits assumed): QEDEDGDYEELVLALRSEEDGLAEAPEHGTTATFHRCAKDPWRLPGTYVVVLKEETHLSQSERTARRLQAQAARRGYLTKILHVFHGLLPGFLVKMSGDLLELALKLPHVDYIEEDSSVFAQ
Chain of Proprotein convertase subtilisin/kexin type 9 (Q8NBP7 153-692 limits assumed): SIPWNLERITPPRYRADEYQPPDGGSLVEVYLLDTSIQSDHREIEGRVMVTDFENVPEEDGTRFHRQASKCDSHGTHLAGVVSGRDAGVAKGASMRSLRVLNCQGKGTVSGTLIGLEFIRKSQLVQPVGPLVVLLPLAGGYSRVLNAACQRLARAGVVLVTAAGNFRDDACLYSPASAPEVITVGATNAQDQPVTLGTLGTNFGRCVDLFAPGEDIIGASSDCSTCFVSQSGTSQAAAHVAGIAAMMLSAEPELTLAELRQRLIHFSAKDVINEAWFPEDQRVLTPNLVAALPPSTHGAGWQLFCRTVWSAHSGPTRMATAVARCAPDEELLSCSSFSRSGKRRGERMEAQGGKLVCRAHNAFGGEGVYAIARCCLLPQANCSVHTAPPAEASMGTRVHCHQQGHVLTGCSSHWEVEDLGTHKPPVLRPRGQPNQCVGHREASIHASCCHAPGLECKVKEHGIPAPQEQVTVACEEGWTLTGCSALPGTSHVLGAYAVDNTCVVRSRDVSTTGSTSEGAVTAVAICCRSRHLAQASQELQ

Compound: CC(=O)N[C@H](C(=O)N[C@H](C(=O)N[C@@H](Cc1ccccc1)C(=O)N[C@H](C(=O)N[C@@H](CO)C(=O)N[C@@H](Cc1c[nH]c2ccccc12)C(=O)N[C@H]1CCCCNC(=O)C[C@@H](C(=O)N[C@@H](Cc2c[nH]c3ccccc23)C(=O)N[C@H](C(=O)N[C@@H](CCCCN)C(=O)N[C@@H](CCCCN)C(=O)N[C@@H](C)C(=O)N[C@@H](CCCCN)C(=O)N[C@@H](CCCCN)C(=O)N[C@H](CCCCN)C(N)=O)C(C)C)NC(=O)[C@H](CC(C)C)NC(=O)[C@H](Cc2ccc(O)cc2)NC(=O)[C@H](CCC(=O)O)NC1=O)[C@@H](C)O)C(C)C)[C@@H](C)O
- Kd [1]: 0.133 µM

Compound: CC(=O)N[C@@H](Cc1cnc[nH]1)C(=O)N[C@H](C(=O)N[C@@H](Cc1ccccc1)C(=O)N[C@@H](CC(N)=O)C(=O)N[C@@H](CO)C(=O)N[C@@H](Cc1c[nH]c2ccccc12)C(=O)N[C@@H](CCC(=O)O)C(=O)N[C@@H](CCC(=O)O)C(=O)N[C@@H](Cc1ccc(O)cc1)C(=O)N[C@@H](CC(C)C)C(=O)N[C@@H](CC(=O)O)C(=O)N[C@@H](Cc1c[nH]c2ccccc12)C(=O)N[C@H](C(=O)NC(CCCCN)C(=O)NC(CCCCN)C(=O)NC(CCCCN)C(N)=O)C(C)C)C(C)C (some centres undefined) (Ac-HVFNSWEEYLDWV[ξK][ξK][ξK]-NH2)
- Activity (HepG2): Non-Toxic
- Kd [1]: 1.1 µM

Compound: CC(=O)N[C@@H](Cc1cnc[nH]1)C(=O)N[C@H](C(=O)N[C@@H](Cc1ccccc1)C(=O)N[C@@H](CC(N)=O)C(=O)N[C@@H](CO)C(=O)N[C@@H](Cc1c[nH]c2ccccc12)C(=O)N[C@H]1CCCCNC(=O)C[C@@H](C(=O)N[C@@H](Cc2c[nH]c3ccccc23)C(=O)N[C@H](C(N)=O)C(C)C)NC(=O)[C@H](CC(C)C)NC(=O)[C@H](Cc2ccc(O)cc2)NC(=O)[C@H](CCC(=O)O)NC1=O)C(C)C (Ac-HVFNSWKEYLDWV-NH2; lactam 7-11)
- Activity (HepG2): Non-Toxic
- Kd [1]: 5.3 µM

Compound: CC(=O)N[C@@H](Cc1cnc[nH]1)C(=O)N[C@H](C(=O)N[C@@H](Cc1ccccc1)C(=O)N[C@@H](CC(N)=O)C(=O)N[C@@H](CO)C(=O)N[C@@H](Cc1c[nH]c2ccccc12)C(=O)N[C@H]1CCCCNC(=O)C[C@@H](C(=O)N[C@@H](Cc2c[nH]c3ccccc23)C(=O)N[C@H](C(=O)N[C@@H](CCCCN)C(=O)N[C@@H](CCCCN)C(=O)N[C@@H](CCCCN)C(=O)N[C@@H](CCCCN)C(=O)N[C@@H](CCCCN)C(=O)N[C@@H](CCCCN)C(N)=O)C(C)C)NC(=O)[C@H](CC(C)C)NC(=O)[C@H](Cc2ccc(O)cc2)NC(=O)[C@H](CCC(=O)O)NC1=O)C(C)C (Ac-HVFNSWKEYLDWVKKKKKK-NH2; lactam 7-11)
- Activity (HepG2): Non-Toxic
- Kd [1]: 0.019 µM

Compound: CC(=O)N[C@@H](Cc1cnc[nH]1)C(=O)N[C@H](C(=O)N[C@@H](Cc1ccccc1)C(=O)N[C@@H](CC(N)=O)C(=O)N[C@@H](CO)C(=O)N[C@@H](Cc1c[nH]c2ccccc12)C(=O)N[C@H]1CCCCNC(=O)C[C@@H](C(=O)N[C@@H](Cc2c[nH]c3ccccc23)C(=O)N[C@H](C(=O)NC(CCCCN)C(=O)NC(CCCCN)C(=O)NC(CCCCN)C(N)=O)C(C)C)NC(=O)[C@H](CC(C)C)NC(=O)[C@H](Cc2ccc(O)cc2)NC(=O)[C@H](CCC(=O)O)NC1=O)C(C)C (some centres undefined) (Ac-HVFNSWKEYLDWV[ξK][ξK][ξK]-NH2; lactam 7-11)
- Activity (HepG2): Non-Toxic
- Kd [1]: 0.757 µM

Compound: CC(=O)N[C@@H](Cc1cnc[nH]1)C(=O)N[C@H](C(=O)N[C@@H](Cc1ccccc1)C(=O)N[C@@H](CCCNC(=N)N)C(=O)N[C@@H](CO)C(=O)N[C@@H](Cc1c[nH]c2ccccc12)C(=O)N[C@@]1(C)CCC/C=C\CCC[C@@](C)(C(=O)N[C@@H](Cc2c[nH]c3ccccc23)C(=O)N[C@H](C(=O)N[C@@H](CCCCN)C(=O)N[C@@H](CCCCN)C(=O)N[C@@H](CCCCN)C(=O)N[C@@H](CCCCN)C(=O)N[C@@H](CCCCN)C(=O)N[C@@H](CCCCN)C(N)=O)C(C)C)NC(=O)[C@H](CC(C)C)NC(=O)[C@H](Cc2ccc(O)cc2)NC(=O)[C@H](CCC(=O)O)NC1=O)C(C)C (Ac-HVFRSW[S5]EYL[S5]WVKKKKKK-NH2; staple (Z) 7-11)
- Activity (HepG2): Non-Toxic
- Kd [1]: 0.007 µM

Compound: CC(=O)N[C@@H](Cc1cnc[nH]1)C(=O)N[C@H](C(=O)N[C@@H](Cc1ccccc1)C(=O)N[C@@H](CCCN)C(=O)N[C@@H](CO)C(=O)N[C@@H](Cc1c[nH]c2ccccc12)C(=O)N[C@@H](CCC(=O)O)C(=O)N[C@@H](CCC(=O)O)C(=O)N[C@@H](Cc1ccc(O)cc1)C(=O)N[C@@H](CC(C)C)C(=O)N[C@@H](CC(=O)O)C(=O)N[C@@H](Cc1c[nH]c2ccccc12)C(=O)N[C@H](C(N)=O)C(C)C)C(C)C (Ac-HVF[Orn]SWEEYLDWV-NH2)
- Activity (HepG2): Non-Toxic
- Kd [1]: 1.1 µM

Compound: CC(=O)N[C@H](C(=O)N[C@H](C(=O)N[C@@H](Cc1ccccc1)C(=O)N[C@H](C(=O)N[C@@H](CO)C(=O)N[C@@H](Cc1c[nH]c2ccccc12)C(=O)N[C@@H](CCC(=O)O)C(=O)N[C@@H](CCC(=O)O)C(=O)N[C@@H](Cc1ccc(O)cc1)C(=O)N[C@@H](CC(C)C)C(=O)NC(C)C(=O)N[C@@H](Cc1c[nH]c2ccccc12)C(=O)N[C@H](C(=O)N[C@@H](CCCCN)C(=O)N[C@@H](CCCCN)C(=O)N[C@@H](CCCCN)C(=O)N[C@@H](CCCCN)C(=O)N[C@@H](CCCCN)C(=O)N[C@@H](CCCCN)C(N)=O)C(C)C)[C@@H](C)O)C(C)C)[C@@H](C)O (some centres undefined) (Ac-TVFTSWEEYL[ξA]WVKKKKKK-NH2)
- Kd [1]: 0.0725 µM

Compound: CC(=O)N[C@H](C(=O)N[C@H](C(=O)N[C@@H](Cc1ccccc1)C(=O)N[C@H](C(=O)N[C@@H](CO)C(=O)N[C@@H](Cc1c[nH]c2ccccc12)C(=O)N[C@H]1CCCCNC(=O)C[C@@H](C(=O)N[C@@H](Cc2c[nH]c3ccccc23)C(=O)N[C@H](C(=O)N[C@@H](CCCCN)C(=O)N[C@@H](CCCCN)C(=O)N[C@@H](CCCCN)C(N)=O)C(C)C)NC(=O)[C@H](CC(C)C)NC(=O)[C@H](Cc2ccc(O)cc2)NC(=O)[C@H](CCC(=O)O)NC1=O)[C@@H](C)O)C(C)C)[C@@H](C)O (Ac-TVFTSWKEYLDWVKKK-NH2; lactam 7-11)
- Activity (HepG2): Non-Toxic
- Kd [1]: 1 µM

Compound: CC(=O)N[C@H](C(=O)N[C@H](C(=O)N[C@@H](Cc1ccccc1)C(=O)N[C@H](C(=O)N[C@@H](CO)C(=O)N[C@@H](Cc1c[nH]c2ccccc12)C(=O)N[C@H]1CCCCNC(=O)C[C@@H](C(=O)N[C@@H](Cc2c[nH]c3ccccc23)C(=O)N[C@H](C(=O)N[C@@H](CCCCN)C(=O)N[C@@H](CCCCN)C(=O)N[C@@H](CCCCN)C(=O)N[C@@H](CCCCN)C(=O)N[C@@H](CCCCN)C(=O)N[C@@H](CCCCN)C(N)=O)C(C)C)NC(=O)[C@H](CC(C)C)NC(=O)[C@H](Cc2ccc(O)cc2)NC(=O)[C@H](CCC(=O)O)NC1=O)[C@@H](C)O)C(C)C)[C@@H](C)O (Ac-TVFTSWKEYLDWVKKKKKK-NH2; lactam 7-11)
- Activity (HepG2): Non-Toxic
- Kd [1]: 0.025 µM

Compound: Ac-HVCNSWEEYLDWV-NH2
- Activity (HepG2): Non-Toxic
- Activity [1]: inactive

Compound: Ac-HVFKSWEEYLDWV-NH2
- Activity (HepG2): Non-Toxic
- Kd [1]: 1.2 µM

Compound: Ac-HVFRSWEEYLDWV-NH2
- Activity (HepG2): Non-Toxic
- Kd [1]: 0.865 µM

Compound: Ac-TVATSWEEYLDWV-NH2
- Activity [1]: inactive

Compound: Ac-TVFTSWAEYLDWV-NH2
- Activity (HepG2): Non-Toxic
- Kd [1]: 7 µM

Compound: Ac-TVFTSWEEALDWV-NH2
- Activity (HepG2): Non-Toxic

Compound: Ac-TVFTSWEEYLAWV-NH2
- Kd [1]: 8.6 µM

Reference: ChEMBL document CHEMBL5038602, “Potent Lys Patch-Containing Stapled Peptides Targeting PCSK9” (J Med Chem, 2021)
